{"source": "the RNAGym collection of RNA variant scans (doi:10.1126/science.aae0568)", "parents": {"B1": {"name": "tRNA (parent)", "chain": "GUUCCGUUGGCGUAAUGGUAACGCGUCUCCCUCCUAAGGAGAAGACUGCGGGUUCGAGUCCCGUACGGAACG"}}, "note": "Variants at the floor of the assay were thinned out."}
{"variants_of": "B1", "assay": "yeast fitness relative to wild type (ratio to wild type); higher = fitter; tRNA-Arg(CCU), competitive growth, 37 C, YPD", "in_short": "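Amplicons of the tRNA-Arg(CCU) gene were sequenced, 100-nucleotide paired-end, from the start population and from each end population of a pooled yeast competition. The competition, in six parallel replicates, lasted 24 hours in YPD at 37°C. Fitness relative to wild type was calculated from changes in genotype frequencies. Genotypes had to have ≥ 100 starting reads, and estimates < 0.5 were set to 0.5.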"}
{"variant": "U19A C60G A69U", "yeast fitness": "≤ 0.5"}
{"variant": "G18C C24G C34U C49A U64C G67A", "yeast fitness": "≤ 0.5"}
{"variant": "G18C C33A A36C G51C", "yeast fitness": "≤ 0.5"}
{"variant": "U19A C22U A40U G51C C66U A70G", "yeast fitness": "≤ 0.5"}
{"variant": "G18A G23A A43C U59A", "yeast fitness": "≤ 0.5"}
{"variant": "G18C C30G C46U G48A U54G", "yeast fitness": "≤ 0.5"}
{"variant": "G18C C55G", "yeast fitness": 0.585}
{"variant": "G18C C55U", "yeast fitness": 0.532}
{"variant": "G18C A42C A43C C66G", "yeast fitness": "≤ 0.5"}
{"variant": "G18C G23A G25C A37G A65G", "yeast fitness": "≤ 0.5"}
{"variant": "G18C A57U C61U", "yeast fitness": "≤ 0.5"}
{"variant": "U19A C27U A57G", "yeast fitness": 0.725}
{"variant": "G18C C22A C29U A45C", "yeast fitness": "≤ 0.5"}
{"variant": "U19C A20C A65U", "yeast fitness": 0.55}
{"variant": "U19A U35A A37G A43U A45C", "yeast fitness": "≤ 0.5"}
{"variant": "G18C C46U C61G", "yeast fitness": "≤ 0.5"}
{"variant": "U19A G23C C30A A36G C60U", "yeast fitness": "≤ 0.5"}
{"variant": "G18A G25C A43U A69C", "yeast fitness": "≤ 0.5"}
{"variant": "G18C A40C C49G G63A", "yeast fitness": 0.553}
{"variant": "G18C C29U A43G C49A", "yeast fitness": "≤ 0.5"}
{"variant": "U19A C24A C31G G68C", "yeast fitness": "≤ 0.5"}
{"variant": "U19C A36C U47A G48C U54G A65C", "yeast fitness": "≤ 0.5"}
{"variant": "U19A G48A A69U", "yeast fitness": 0.966}
{"variant": "G18C C29G A36C G44C G50A", "yeast fitness": 0.526}
{"variant": "G18C A40C C49G", "yeast fitness": "≤ 0.5"}
{"variant": "U19A C27A C31A G52A G58C A70G", "yeast fitness": "≤ 0.5"}
{"variant": "G18C A40G", "yeast fitness": 0.64}
{"variant": "U19C A20C G50C U64C", "yeast fitness": "≤ 0.5"}
{"variant": "U19A G44A A69C", "yeast fitness": 0.685}
{"variant": "U19C C24G A37U U47A A65G C66U", "yeast fitness": "≤ 0.5"}
{"variant": "U19A A42G U47C", "yeast fitness": "≤ 0.5"}
{"variant": "G18C C49U G56C G58A", "yeast fitness": "≤ 0.5"}
{"variant": "G18C C66U", "yeast fitness": 0.59}
{"variant": "U19C A43U C62A", "yeast fitness": 0.628}
{"variant": "U19A A20C A21G C30G C55G", "yeast fitness": 0.573}
{"variant": "G18C C62G C66A", "yeast fitness": "≤ 0.5"}
{"variant": "U19A A43C A69U", "yeast fitness": 0.56}
{"variant": "U19A C30G A36G C61G", "yeast fitness": "≤ 0.5"}
{"variant": "G18A G25C C30G G41U A57U", "yeast fitness": "≤ 0.5"}
{"variant": "G18A G50C C55G C62A", "yeast fitness": 0.561}
{"variant": "U19A U59A", "yeast fitness": 0.845}
{"variant": "U19A U59G", "yeast fitness": 0.793}
{"variant": "G18C U19C A21G C61U", "yeast fitness": "≤ 0.5"}
{"variant": "U19A U53A", "yeast fitness": 0.553}
{"variant": "G18C G48A C66U", "yeast fitness": 0.545}
{"variant": "G18C A40G A42G C66G", "yeast fitness": "≤ 0.5"}
{"variant": "U19C C22A C55G C62U", "yeast fitness": "≤ 0.5"}
{"variant": "G18C U28A A42U", "yeast fitness": "≤ 0.5"}
{"variant": "U19C A20G A37G", "yeast fitness": "≤ 0.5"}
{"variant": "U19A A40G", "yeast fitness": 0.75}
{"variant": "U19A G50A", "yeast fitness": 0.795}
{"variant": "U19A G52C", "yeast fitness": 0.656}
{"variant": "G18C A43C", "yeast fitness": 0.719}
{"variant": "U19C A20U A42C A65C A69U", "yeast fitness": "≤ 0.5"}
{"variant": "G18C C24U C29G C30G", "yeast fitness": 0.593}
{"variant": "U19A C30U G38C U53G", "yeast fitness": "≤ 0.5"}
{"variant": "U19A A21U", "yeast fitness": 0.854}
{"variant": "G18C U19G A20G C33A U35C C66A", "yeast fitness": "≤ 0.5"}
{"variant": "U19C A20C C24A", "yeast fitness": "≤ 0.5"}
{"variant": "U19A U32A A36G", "yeast fitness": "≤ 0.5"}
{"variant": "U19C C22G A65U", "yeast fitness": 0.547}
{"variant": "G18A G50C G56C", "yeast fitness": "≤ 0.5"}
{"variant": "G18C A20G C55U G67C", "yeast fitness": "≤ 0.5"}
{"variant": "U19A A21G C27U C33U G67C", "yeast fitness": "≤ 0.5"}
{"variant": "U19C C22U U32G C34U A40G A57U A70U", "yeast fitness": "≤ 0.5"}
{"variant": "U19A C24G C27U C30A U64A A70C", "yeast fitness": "≤ 0.5"}
{"variant": "U19C A36C G41C", "yeast fitness": "≤ 0.5"}
{"variant": "U19A C55U", "yeast fitness": 0.694}
{"variant": "G18C C27U G68C", "yeast fitness": 0.548}
{"variant": "G18C C24G C46A", "yeast fitness": "≤ 0.5"}
{"variant": "G18C C24G C46G", "yeast fitness": "≤ 0.5"}
{"variant": "U19A C24A", "yeast fitness": 0.598}
{"variant": "U19A C24G", "yeast fitness": 0.633}
{"variant": "U19A C24U", "yeast fitness": 1.03}
{"variant": "U19A A37U A43G A57G", "yeast fitness": 0.594}
{"variant": "G18C U19A A36U", "yeast fitness": "≤ 0.5"}
{"variant": "G18C U26C U28A A65U", "yeast fitness": "≤ 0.5"}
{"variant": "G18C A21G G23A A43C", "yeast fitness": "≤ 0.5"}
{"variant": "G18C G51C C61G A70C", "yeast fitness": "≤ 0.5"}
{"variant": "U19A A40G C60U U64C", "yeast fitness": 0.705}
{"variant": "U19C C22U G25C C27G A40C", "yeast fitness": 0.587}
{"variant": "U19C A21G C22U", "yeast fitness": 0.552}
{"variant": "U19A C46U A57C A70C", "yeast fitness": "≤ 0.5"}
